Data: ChEMBL document CHEMBL4610116, “Salicylanilide Analog Minimizes Relapse of Clostridioides difficile Infection in Mice” (J Med Chem, 2020)
The source made the active and inactive calls. No cut-off for these calls is given here.

Assays:
Clostridioides difficile [1] = assay: (§1) Suppression of relapse of Clostridioides difficile 630 infection in cefoperazone-treated C57BL/6J mouse model of recurrent Clostridioides difficile 630 infection assessed as reduction in group-Proteobacteria level at 5 mg/kg, po for 5 days from day 4 to 9 after infection with spores measured on day day 14; assay type: functional, organism-based
Summary of the method: (§2)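 Recurrent CDI model in cefoperazone-treated C57BL/6J mice challenged with strain 630 and gavaged on days 4–9 (n = 6 per group). Cecal tissue snips collected at necropsy underwent 16S rRNA gene community sequencing on Illumina MiSeq.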

[2] = (§3) Effect on gut microbiota in cefoperazone-treated C57BL/6J mouse model of recurrent Clostridioides difficile 630 infection assessed as increase in alpha-diversity at 5 mg/kg, po for 5 days from day 4 to 9 after infection with spores measured on day day 14 by 16S rRNA Illumina sequencing analysis; assay type: ADME, organism-based; conditions: in vivo, 120 h; summary of the method: as §2
[3] = Clearance in non-antibioticc-treated C57Bl/6J mouse at 0.3 mg/kg, iv and measured after 5 mins to 24 hrs by LC/MS-SRM analysis; assay type: ADME, organism-based; conditions: in vivo
Summary of the method: (§4)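 Non-antibiotic-treated C57Bl/6J mice given a single i.v. dose of 0.3 mg/kg; n = 3 per time point. Bled at 5, 10, 30 min and 1, 2, 4, 8, 24 h. Plasma mixed with 2 volumes acetonitrile containing internal standard, centrifuged, supernatant quantified by LC/MS-SRM.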

[4] = Volume of distribution at steady state in non-antibioticc-treated C57Bl/6J mouse at 0.3 mg/kg, iv and measured after 5 mins to 24 hrs by LC/MS-SRM analysis; assay type: ADME, organism-based; conditions: in vivo; summary of the method: as §4
[5] = Tmax in cefoperazone-treated C57Bl/6J mouse at 1 mg/kg, po dosed each day for 5 days by LC/MS-SRM analysis; assay type: ADME, organism-based; conditions: in vivo
Summary of the method: (§5)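 C57Bl/6J mice pre-treated with cefoperazone 0.5 mg/mL in drinking water for 10 days, then a 2-day washout. Oral dose of 1 mg/kg given daily for 5 days. Bled at 5, 10, 30 min and 1, 2, 4, 10, 24 h after dosing on the first and final days; n = 3 per time point. Plasma mixed with 2 volumes acetonitrile containing internal standard, centrifuged, supernatant analysed by LC/MS-SRM.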

[6] = Cmax in cefoperazone-treated C57Bl/6J mouse at 1 mg/kg, po dosed each day for 5 days by LC/MS-SRM analysis; assay type: ADME, organism-based; design: dose 1 mg/kg, route oral; conditions: in vivo; summary of the method: as §5
Clostridioides difficile [7] = assay: as §1, with “microbial load (total vegetative cells plus spores)” for “group-Proteobacteria level”, “spores” for “spores measured on day day 14”; assay type: functional, organism-based
Summary of the method: (§6)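 Five-week-old C57BL/6J mice of both sexes given cefoperazone 0.5 mg/ml in drinking water for 5 days, then a 2-day washout. Oral challenge with C. difficile 630 spores on day 0. Oral gavage in 2-(hydroxypropyl)-cyclodextrin vehicle on days 4–9; n = 6 per group. Body weight recorded daily. Feces or cecal contents suspended 1:10 in PBS, serially diluted and plated on TCCFA, incubated anaerobically at 37°C for 24 h; results as CFU/g.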

[8] = as §3, with “abundance of phylum Firmicutes” for “alpha-diversity”; assay type: ADME, organism-based; conditions: in vivo, 120 h; summary of the method: as §2
Clostridioides difficile [9] = assay: as §1, with “histopathological summary scores” for “group-Proteobacteria level”; assay type: functional, organism-based
Summary of the method: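 Recurrent CDI model in cefoperazone-treated C57BL/6J mice challenged with strain 630 and gavaged on days 4–9 (n = 6 per group). At necropsy on day 14, H&E-stained cecum and colon scored 0–4 each for edema, inflammatory cell infiltration and epithelial damage. Scoring done blinded by a veterinary pathologist.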

Clostridioides difficile [10] = assay: Suppression of relapse of Clostridioides difficile 630 infection in cefoperazone-treated C57BL/6J mouse model of recurrent Clostridioides difficile 630 infection assessed as reduction in body weight loss at 5 mg/kg, po for 5 days from day 4 to 9 after infection with spores; assay type: functional, organism-based; summary of the method: as §6
[11] = AUC in non-antibioticc-treated C57Bl/6J mouse at 0.3 mg/kg, iv and measured after 5 mins to 24 hrs by LC/MS-SRM analysis; assay type: ADME, organism-based; design: time upper 24 hr, time lower 0.083 hr, dose 0.3 mg/kg, route intravenous; conditions: in vivo; summary of the method: as §4
Clostridioides difficile [12] = assay: as §1, with “group-Bacteroidaceae” for “group-Proteobacteria”; assay type: functional, organism-based; summary of the method: as §2

O=C(Nc1cc(C(F)(F)F)c(Oc2ccc(Cl)cc2)c(C(F)(F)F)c1)c1cc(Cl)cc(Cl)c1O
Activity (Clostridioides difficile [1]): Active | Activity [2]: Non-Toxic | clearance [3]: 1 mL/min/kg | Vdss [4]: 7.9 mL | Tmax [5]: 2 h | Cmax [6]: 1780 nM | Activity (Clostridioides difficile [7]): Active | Activity [8]: Non-Toxic | Activity (Clostridioides difficile [9]): Active | Activity (Clostridioides difficile [10]): Active | AUC [11]: 9.23 µM·h | Activity (Clostridioides difficile [12]): Active
